# Test system: HEK-293T
# Assay: Multiplex assay against HEK293T
# Format: toxicity, cell-based
# Details: human
# In short: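 Phenotypes for tubulin, mitochondrial mass and membrane permeability are expressed as per cents of healthy-nucleus cells. Cells were stained live at seeding with Hoechst33342, BioTracker Green Microtubule Cytoskeleton Dye, MitoTracker Red and Annexin V Alexa Fluor 680, then imaged after compound addition on a CQ1 microscope at 37°C and 5% CO2. Machine-learning gating in CellPathfinder separated Hoechst high-intensity objects from normal cells, divided normal cells by nuclear state (healthy, pyknosed, fragmented) and divided pyknosed cells into mitotic or apoptotic.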
# [1] = 12 h, 1 µM, compound concentration 1 uM, replicate 1
# [2] = 12 h, 1 µM, compound concentration 1 uM, replicate 2
# [3] = 12 h, 10 µM, compound concentration 10 uM, replicate 1
# [4] = 12 h, 10 µM, compound concentration 10 uM, replicate 2
# [5] = 24 h, 1 µM, compound concentration 1 uM, replicate 1
# [6] = 24 h, 1 µM, compound concentration 1 uM, replicate 2
# [7] = 24 h, 10 µM, compound concentration 10 uM, replicate 1
# [8] = 24 h, 10 µM, compound concentration 10 uM, replicate 2
# [9] = 48 h, 1 µM, compound concentration 1 uM, replicate 1
# [10] = 48 h, 1 µM, compound concentration 1 uM, replicate 2
# [11] = 48 h, 10 µM, compound concentration 10 uM, replicate 1
# [12] = 48 h, 10 µM, compound concentration 10 uM, replicate 2
smiles,measurement,setting,value
Cc1ccc(-c2ccc(F)cc2COc2ccc(CCC(=O)O)cc2)cc1,Population Apoptotic (%),[1],42%
same,Population Fragmented Nuclei (%),[1],6%
same,Population Healthy Nuclei (%),[1],82%
same,Population Hoechst High Intensity Objects (%),[1],9%
same,Population Mitochondria Different-Phenotype (%),[1],36%
same,Population Mitotic Cells (%),[1],57%
same,Population Normal (%),[1],90%
same,Population Tubulin-Different-Phenotype (%),[1],18%
same,Total Cell Count,[1],465
same,Population Apoptotic (%),[2],33%
same,Population Healthy Nuclei (%),[2],77%
same,Population Mitochondria Different-Phenotype (%),[2],50%
same,Population Mitotic Cells (%),[2],66%
same,Population Pyknosed Nuclei (%),[2],15%
same,Total Cell Count,[2],324
same,Population Apoptotic (%),[3],32%
same,Population Fragmented Nuclei (%),[3],10%
same,Population Healthy Nuclei (%),[3],79%
same,Population Hoechst High Intensity Objects (%),[3],7%
same,Population Mitochondria Different-Phenotype (%),[3],46%
same,Population Mitotic Cells (%),[3],67%
same,Population Normal (%),[3],92%
same,Population Pyknosed Nuclei (%),[3],10%
same,Population Tubulin-Different-Phenotype (%),[3],33%
same,Total Cell Count,[3],329
same,Population Apoptotic (%),[4],42%
same,Population Fragmented Nuclei (%),[4],7%
same,Population Healthy Nuclei (%),[4],83%
same,Population Hoechst High Intensity Objects (%),[4],6%
same,Population Mitochondria Different-Phenotype (%),[4],58%
same,Population Mitotic Cells (%),[4],57%
same,Population Normal (%),[4],93%
same,Population Pyknosed Nuclei (%),[4],9%
same,Population Tubulin-Different-Phenotype (%),[4],15%
same,Total Cell Count,[4],396
same,Population Apoptotic (%),[5],16%
same,Population Fragmented Nuclei (%),[5],10%
same,Population Healthy Nuclei (%),[5],82%
same,Population Hoechst High Intensity Objects (%),[5],3%
same,Population Mitochondria Different-Phenotype (%),[5],16%
same,Population Mitotic Cells (%),[5],84%
same,Population Normal (%),[5],96%
same,Population Pyknosed Nuclei (%),[5],7%
same,Population Tubulin-Different-Phenotype (%),[5],10%
same,Total Cell Count,[5],688
same,Population Apoptotic (%),[6],52%
same,Population Fragmented Nuclei (%),[6],9%
same,Population Healthy Nuclei (%),[6],80%
same,Population Hoechst High Intensity Objects (%),[6],7%
same,Population Mitochondria Different-Phenotype (%),[6],33%
same,Population Mitotic Cells (%),[6],47%
same,Population Normal (%),[6],92%
same,Population Pyknosed Nuclei (%),[6],9%
same,Population Tubulin-Different-Phenotype (%),[6],13%
same,Total Cell Count,[6],445
same,Population Apoptotic (%),[7],36%
same,Population Fragmented Nuclei (%),[7],11%
same,Population Healthy Nuclei (%),[7],76%
same,Population Hoechst High Intensity Objects (%),[7],5%
same,Population Mitochondria Different-Phenotype (%),[7],30%
same,Population Mitotic Cells (%),[7],63%
same,Population Normal (%),[7],94%
same,Population Tubulin-Different-Phenotype (%),[7],18%
same,Total Cell Count,[7],397
same,Population Apoptotic (%),[8],51%
same,Population Fragmented Nuclei (%),[8],6%
same,Population Healthy Nuclei (%),[8],87%
same,Population Hoechst High Intensity Objects (%),[8],3%
same,Population Mitochondria Different-Phenotype (%),[8],37%
same,Population Mitotic Cells (%),[8],48%
same,Population Normal (%),[8],96%
same,Population Pyknosed Nuclei (%),[8],6%
same,Population Tubulin-Different-Phenotype (%),[8],13%
same,Total Cell Count,[8],461
same,Population Apoptotic (%),[9],17%
same,Population Fragmented Nuclei (%),[9],15%
same,Population Healthy Nuclei (%),[9],79%
same,Population Hoechst High Intensity Objects (%),[9],1%
same,Population Mitochondria Different-Phenotype (%),[9],7%
same,Population Mitotic Cells (%),[9],82%
same,Population Normal (%),[9],98%
same,Population Pyknosed Nuclei (%),[9],5%
same,Population Tubulin-Different-Phenotype (%),[9],8%
same,Total Cell Count,[9],1149
same,Population Apoptotic (%),[10],36%
same,Population Fragmented Nuclei (%),[10],14%
same,Population Healthy Nuclei (%),[10],77%
same,Population Mitochondria Different-Phenotype (%),[10],18%
same,Population Mitotic Cells (%),[10],63%
same,Population Normal (%),[10],97%
same,Population Pyknosed Nuclei (%),[10],8%
same,Population Tubulin-Different-Phenotype (%),[10],9%
same,Total Cell Count,[10],631
same,Population Apoptotic (%),[11],24%
same,Population Fragmented Nuclei (%),[11],12%
same,Population Healthy Nuclei (%),[11],78%
same,Population Mitochondria Different-Phenotype (%),[11],17%
same,Population Mitotic Cells (%),[11],75%
same,Population Normal (%),[11],97%
same,Population Pyknosed Nuclei (%),[11],8%
same,Population Tubulin-Different-Phenotype (%),[11],9%
same,Total Cell Count,[11],713
same,Population Apoptotic (%),[12],31%
same,Population Fragmented Nuclei (%),[12],15%
same,Population Healthy Nuclei (%),[12],79%
same,Population Hoechst High Intensity Objects (%),[12],4%
same,Population Mitochondria Different-Phenotype (%),[12],16%
same,Population Mitotic Cells (%),[12],68%
same,Population Normal (%),[12],95%
same,Population Pyknosed Nuclei (%),[12],5%
same,Population Tubulin-Different-Phenotype (%),[12],8%
same,Total Cell Count,[12],702
